From PMC10549240 (RSC Chemical Biology, 2023)

Assays:
Env(wt) = assay: Bind&Bite reaction with Env; set-up: species or system HIV-1; details: DMEM with 10% FCS
Method in brief: (§1)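 Env trimers (wild-type or C-terminal G4S-PepK fusion) were expressed in FreeStyle 293-F cells and lectin-purified. Biotinylated PepE was either activated in situ (7.1 μM with 71 μM EDC and 177.5 μM NHS, 30 min RT) or used as pre-activated, HPLC-purified NHS ester. It was added 1:10 to Env at 71 nM final in DMEM/10% FCS, giving final peptide 710, 71, 7.1 or 0.71 nM. Mixtures were incubated 30 min RT, run on reducing 10% SDS-PAGE, and blotted. Blots were probed with streptavidin-HRP or goat anti-gp120/anti-goat HRP, with ECL detection.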

Env-PepK = assay: Bind&Bite reaction with Env-PepK in DMEM/10% FCS, SDS-PAGE and Western Blot; set-up: species or system HIV-1; details: Env-PepK 71 nM in DMEM with 10% FCS; 30 min RT; streptavidin-HRP blot
Method in brief: as §1

Bio-PepK-StA [1] = format: binding; details: C-terminal truncation of Fluo-PepE, Fig. 3A
Method in brief: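 Fluorescein-labelled PepE variants truncated at the C-terminus (50 nM in water) were mixed 1:1 with serial dilutions of biotin-PepK/streptavidin complex starting at 20 μM. No activation was used. Fluorescence polarization was measured after 30 min (485 nm excitation, 535 nm emission). The read-out was the Δpolarization relative to samples without biotinylated peptide/streptavidin.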

Bio-PepK-StA [2] = assay: Flupol binding assay after Bind&Bite reaction; details: covalently stabilized by Bind&Bite, Fig. 3B
Method in brief: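 Equal volumes were mixed with serially diluted biotin-PepK/streptavidin complex starting at 20 μM. Fluorescence polarization was read after 30 min (ex 485/em 535 nm). The read-out was Δpolarization versus samples without biotinylated peptide/streptavidin.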

Substance	affinity of the non-covalent interaction with full-length PepK (Bio-PepK-StA [1])	further results
Ac-EIAALEREIAALEREIAALER-Aoa-Aoa-Lys(Bio)-NH2 [PepE-Bio]	–	off-target reaction with other components of the medium, in situ activated (Env(wt); in situ activated (EDC/NHS), Fig. 4C): considerable off-target reaction; off-target reactions, pre-activated, purified (Env(wt); pre-activated, purified PepE-Bio, Fig. 4D): largely eliminated; reaction with the PepK tag of Env-PepK (Env-PepK): selective reaction
Fluo-Aoa-EIAALEREIAALER-NH2 [PepE(-7C)]	complete loss of binding	concentrations at which the peptide binds to full-length PepK (Bio-PepK-StA [2]): submicromolar
Fluo-Aoa-EIAALEREIAALERE-NH2 [PepE(-6C)]	complete loss of binding	–
Fluo-Aoa-EIAALEREIAALEREIAAL-NH2 [PepE(-2C)]	very similar to full-length PepE	–
Fluo-Aoa-EIAALEREIAALEREIAALE-NH2 [PepE(-1C)]	very similar to full-length PepE	–
